Tests used:
HEK-293T = experiment: Incucyte cell viability with HEK293T; assay type: toxicity, cell-based; conditions: human, 10 µM, compound concentration 10 uM; also: filed as whole numbers so only -1 and 0 and 1 occur
U2OS = experiment: Multiplex assay against U2OS; assay type: toxicity, cell-based; conditions: human
Outline: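 Per cents of healthy-nucleus cells form the tubulin, mitochondrial-mass and membrane-permeability phenotype values. Live cells were stained at seeding with Hoechst33342, BioTracker Green Microtubule Cytoskeleton Dye, MitoTracker Red and Annexin V Alexa Fluor 680. After compound addition they were imaged on a CQ1 microscope at 37°C and 5% CO2, and CellPathfinder machine-learning gating split them into Hoechst high-intensity objects or normal cells, normal cells into healthy, pyknosed or fragmented nuclei, and pyknosed cells into mitotic or apoptotic.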

[1] = 12 h, 1 µM, compound concentration 1 uM, replicate 1
[2] = 12 h, 1 µM, compound concentration 1 uM, replicate 2
[3] = 12 h, 10 µM, compound concentration 10 uM, replicate 1
[4] = 12 h, 10 µM, compound concentration 10 uM, replicate 2
[5] = 24 h, 1 µM, compound concentration 1 uM, replicate 1
[6] = 24 h, 1 µM, compound concentration 1 uM, replicate 2
[7] = 24 h, 10 µM, compound concentration 10 uM, replicate 1
[8] = 24 h, 10 µM, compound concentration 10 uM, replicate 2
[9] = 48 h, 1 µM, compound concentration 1 uM, replicate 1
[10] = 48 h, 1 µM, compound concentration 1 uM, replicate 2
[11] = 48 h, 10 µM, compound concentration 10 uM, replicate 1
[12] = 48 h, 10 µM, compound concentration 10 uM, replicate 2

O=C(O)c1ccc2cc(-c3ccc(O)c(C45CC6CC(CC(C6)C4)C5)c3)ccc2c1 [O-DEMETHYLATED ADAPALENE]
Growth Rate (HEK-293T; 0 h, replicate number 1, timepoint 0 hours): 1 | Growth Rate (HEK-293T; 0 h, replicate number 2, timepoint 0 hours): 0 | Growth Rate (HEK-293T; 6 h, replicate number 1, timepoint 6 hours): 0 | Growth Rate (HEK-293T; 12 h, replicate number 1, timepoint 12 hours): 0 | Growth Rate (HEK-293T; 18 h, replicate number 1, timepoint 18 hours): 0 | Growth Rate (HEK-293T; 24 h, replicate number 1, timepoint 24 hours): 0 | Population Apoptotic (%) (U2OS; [1]): 50% | Population Fragmented Nuclei (%) (U2OS; [1]): 21% | Population Healthy Nuclei (%) (U2OS; [1]): 66% | Population Hoechst High Intensity Objects (%) (U2OS; [1]): 11% | Population Membrane Permeable-Phenotype (%) (U2OS; [1]): 13% | Population Mitochondria Different-Phenotype (%) (U2OS; [1]): 12% | Population Mitotic Cells (%) (U2OS; [1]): 50% | Population Normal (%) (U2OS; [1]): 88% | Population Pyknosed Nuclei (%) (U2OS; [1]): 11% | Population Tubulin-Different-Phenotype (%) (U2OS; [1]): 15% | Total Cell Count (U2OS; [1]): 98 | Population Apoptotic (%) (U2OS; [2]): 100% | Population Fragmented Nuclei (%) (U2OS; [2]): 8% | Population Healthy Nuclei (%) (U2OS; [2]): 87% | Population Hoechst High Intensity Objects (%) (U2OS; [2]): 9% | Population Membrane Permeable-Phenotype (%) (U2OS; [2]): 6% | Population Mitochondria Different-Phenotype (%) (U2OS; [2]): 16% | Population Mitotic Cells (%) (U2OS; [2]): 0% | Population Normal (%) (U2OS; [2]): 90% | Population Pyknosed Nuclei (%) (U2OS; [2]): 3% | Population Tubulin-Different-Phenotype (%) (U2OS; [2]): 16% | Total Cell Count (U2OS; [2]): 62 | Population Apoptotic (%) (U2OS; [3]): 66% | Population Fragmented Nuclei (%) (U2OS; [3]): 9% | Population Healthy Nuclei (%) (U2OS; [3]): 85% | Population Hoechst High Intensity Objects (%) (U2OS; [3]): 6% | Population Membrane Permeable-Phenotype (%) (U2OS; [3]): 4% | Population Mitochondria Different-Phenotype (%) (U2OS; [3]): 15% | Population Mitotic Cells (%) (U2OS; [3]): 33% | Population Normal (%) (U2OS; [3]): 93% | Population Pyknosed Nuclei (%) (U2OS; [3]): 4% | Population Tubulin-Different-Phenotype (%) (U2OS; [3]): 11% | Total Cell Count (U2OS; [3]): 205 | Population Apoptotic (%) (U2OS; [4]): 100% | Population Fragmented Nuclei (%) (U2OS; [4]): 11% | Population Healthy Nuclei (%) (U2OS; [4]): 87% | Population Hoechst High Intensity Objects (%) (U2OS; [4]): 2% | Population Membrane Permeable-Phenotype (%) (U2OS; [4]): 1% | Population Mitochondria Different-Phenotype (%) (U2OS; [4]): 16% | Population Mitotic Cells (%) (U2OS; [4]): 0% | Population Normal (%) (U2OS; [4]): 97% | Population Pyknosed Nuclei (%) (U2OS; [4]): 1% | Population Tubulin-Different-Phenotype (%) (U2OS; [4]): 25% | Total Cell Count (U2OS; [4]): 83 | Population Apoptotic (%) (U2OS; [5]): 30% | Population Fragmented Nuclei (%) (U2OS; [5]): 15% | Population Healthy Nuclei (%) (U2OS; [5]): 73% | Population Hoechst High Intensity Objects (%) (U2OS; [5]): 11% | Population Membrane Permeable-Phenotype (%) (U2OS; [5]): 10% | Population Mitochondria Different-Phenotype (%) (U2OS; [5]): 13% | Population Mitotic Cells (%) (U2OS; [5]): 70% | Population Normal (%) (U2OS; [5]): 89% | Population Pyknosed Nuclei (%) (U2OS; [5]): 11% | Population Tubulin-Different-Phenotype (%) (U2OS; [5]): 10% | Total Cell Count (U2OS; [5]): 100 | Population Apoptotic (%) (U2OS; [6]): 100% | Population Fragmented Nuclei (%) (U2OS; [6]): 7% | Population Healthy Nuclei (%) (U2OS; [6]): 89% | Population Hoechst High Intensity Objects (%) (U2OS; [6]): 6% | Population Membrane Permeable-Phenotype (%) (U2OS; [6]): 6% | Population Mitochondria Different-Phenotype (%) (U2OS; [6]): 30% | Population Mitotic Cells (%) (U2OS; [6]): 0% | Population Normal (%) (U2OS; [6]): 93% | Population Pyknosed Nuclei (%) (U2OS; [6]): 3% | Population Tubulin-Different-Phenotype (%) (U2OS; [6]): 18% | Total Cell Count (U2OS; [6]): 60 | Population Apoptotic (%) (U2OS; [7]): 64% | Population Fragmented Nuclei (%) (U2OS; [7]): 15% | Population Healthy Nuclei (%) (U2OS; [7]): 77% | Population Hoechst High Intensity Objects (%) (U2OS; [7]): 5% | Population Membrane Permeable-Phenotype (%) (U2OS; [7]): 4% | Population Mitochondria Different-Phenotype (%) (U2OS; [7]): 20% | Population Mitotic Cells (%) (U2OS; [7]): 35% | Population Normal (%) (U2OS; [7]): 94% | Population Pyknosed Nuclei (%) (U2OS; [7]): 7% | Population Tubulin-Different-Phenotype (%) (U2OS; [7]): 14% | Total Cell Count (U2OS; [7]): 206 | Population Apoptotic (%) (U2OS; [8]): 0% | Population Fragmented Nuclei (%) (U2OS; [8]): 14% | Population Healthy Nuclei (%) (U2OS; [8]): 81% | Population Hoechst High Intensity Objects (%) (U2OS; [8]): 7% | Population Membrane Permeable-Phenotype (%) (U2OS; [8]): 7% | Population Mitochondria Different-Phenotype (%) (U2OS; [8]): 26% | Population Mitotic Cells (%) (U2OS; [8]): 100% | Population Normal (%) (U2OS; [8]): 92% | Population Pyknosed Nuclei (%) (U2OS; [8]): 3% | Population Tubulin-Different-Phenotype (%) (U2OS; [8]): 28% | Total Cell Count (U2OS; [8]): 83 | Population Apoptotic (%) (U2OS; [9]): 50% | Population Fragmented Nuclei (%) (U2OS; [9]): 16% | Population Healthy Nuclei (%) (U2OS; [9]): 75% | Population Hoechst High Intensity Objects (%) (U2OS; [9]): 7% | Population Membrane Permeable-Phenotype (%) (U2OS; [9]): 7% | Population Mitochondria Different-Phenotype (%) (U2OS; [9]): 31% | Population Mitotic Cells (%) (U2OS; [9]): 50% | Population Normal (%) (U2OS; [9]): 92% | Population Pyknosed Nuclei (%) (U2OS; [9]): 7% | Population Tubulin-Different-Phenotype (%) (U2OS; [9]): 13% | Total Cell Count (U2OS; [9]): 117 | Population Apoptotic (%) (U2OS; [10]): 71% | Population Fragmented Nuclei (%) (U2OS; [10]): 9% | Population Healthy Nuclei (%) (U2OS; [10]): 80% | Population Hoechst High Intensity Objects (%) (U2OS; [10]): 2% | Population Membrane Permeable-Phenotype (%) (U2OS; [10]): 10% | Population Mitochondria Different-Phenotype (%) (U2OS; [10]): 42% | Population Mitotic Cells (%) (U2OS; [10]): 28% | Population Normal (%) (U2OS; [10]): 97% | Population Pyknosed Nuclei (%) (U2OS; [10]): 9% | Population Tubulin-Different-Phenotype (%) (U2OS; [10]): 21% | Total Cell Count (U2OS; [10]): 73 | Population Apoptotic (%) (U2OS; [11]): 72% | Population Fragmented Nuclei (%) (U2OS; [11]): 33% | Population Healthy Nuclei (%) (U2OS; [11]): 47% | Population Hoechst High Intensity Objects (%) (U2OS; [11]): 9% | Population Membrane Permeable-Phenotype (%) (U2OS; [11]): 0% | Population Mitochondria Different-Phenotype (%) (U2OS; [11]): 34% | Population Mitotic Cells (%) (U2OS; [11]): 27% | Population Normal (%) (U2OS; [11]): 90% | Population Pyknosed Nuclei (%) (U2OS; [11]): 19% | Population Tubulin-Different-Phenotype (%) (U2OS; [11]): 7% | Total Cell Count (U2OS; [11]): 213 | Population Apoptotic (%) (U2OS; [12]): 90% | Population Fragmented Nuclei (%) (U2OS; [12]): 14% | Population Healthy Nuclei (%) (U2OS; [12]): 70% | Population Membrane Permeable-Phenotype (%) (U2OS; [12]): 20% | Population Mitochondria Different-Phenotype (%) (U2OS; [12]): 54% | Population Mitotic Cells (%) (U2OS; [12]): 9% | Population Pyknosed Nuclei (%) (U2OS; [12]): 14% | Population Tubulin-Different-Phenotype (%) (U2OS; [12]): 45% | Total Cell Count (U2OS; [12]): 83

Source: ChEMBL document CHEMBL4689842, “EUbOPEN Chemogenomics Library wave 1” (2021)
